Assay results reported in paper PMC4113001 (Biochimica et biophysica acta, 2011).

Columns and labels:
CRBPI [1] = molecular target: T1, CRBPI (Rattus norvegicus, UniProt P02696); test: Fluorescence titration binding of retinoids to CRBPI; details: for affinity of CRBPI compared to CRBPII (fold stronger): ratio of Kd′ values CRBPII/CRBPI
T1 sequence (P02696 1-135): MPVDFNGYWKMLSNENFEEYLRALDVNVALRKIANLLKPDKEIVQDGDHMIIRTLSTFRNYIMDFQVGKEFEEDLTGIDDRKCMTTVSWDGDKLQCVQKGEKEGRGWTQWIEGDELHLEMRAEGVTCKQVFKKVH

CRBPI [2] = molecular target: T1, CRBPI; format: binding; details: excitation spectra pre- and post-column
In short: (§1)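 Sephadex G-50 (fine) was equilibrated for several days in 20 mM KH2PO4, 100 mM KCl, pH 7.4. Small syringe columns were poured, a separate one for each protein–ligand pair. E. coli-expressed, FPLC-purified protein carried bound retinol. Excitation spectra of the complex were recorded before and after passage, with roughly equivalent free retinol in buffer as reference. Blanks were subtracted.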

CRBPII = molecular target: T2, CRBPII (Rattus norvegicus, UniProt P06768); format: binding; details: excitation spectra pre- and post-column
T2 sequence (P06768 1-134): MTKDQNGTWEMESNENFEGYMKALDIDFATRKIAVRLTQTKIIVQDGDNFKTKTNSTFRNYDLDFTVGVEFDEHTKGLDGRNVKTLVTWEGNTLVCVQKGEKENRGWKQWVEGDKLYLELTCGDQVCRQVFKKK
In short: as §1

CRBPI and II = details: 19F NMR estimate; cited from earlier work

| Compound | CRBPI affinity for 9-cis-retinol relative to all-trans- and 13-cis-retinol (fold lower) (CRBPI [1]; ratio of Kd′ values) | affinity of CRBPI compared to CRBPII (fold stronger) (CRBPI [1]) | elution of complex with CRBPI through Sephadex G-50 (CRBPI [2]) | elution of complex with CRBPII through Sephadex G-50 (CRBPII) | Kd′ value of CRBPI relative to CRBPII (fold less) (CRBPI and II) |
| --- | --- | --- | --- | --- | --- |
| CC1=C(/C=C/C(C)=C\C=C\C(C)=C\CO)C(C)(C)CCC1 [9-cis-retinol] | ~ 3 fold | ~ 6 fold | eluted bound | eluted bound |  |
| CC1=C(/C=C/C(C)=C/C=C/C(C)=C/CO)C(C)(C)CCC1 [all-trans-retinol] |  | ~ 3 fold | bound | bound | 10–100 fold |
